Compound activity as filed in PubChem.
Hits are enriched below; roughly 1.7% of the tested compounds scored in any of these assays.
DNMT1 inh = inhibitors of human DNMT1. P26358. DNMT1 molecular beacon, Hinp1I cleavage, fluorescence. inhibition (reported as % activation of signal), % at 10 µM. 0.83% of 360,000 active. AID 588458; in the data active = inhibition above about 50%
LMPTP block = blocks human LMPTP phosphatase | recombinant LMPTP-A, OMFP fluorogenic substrate, fluorescence intensity | inhibition, % at 20 µM | 0.22% of 360,000 active | AID 651560;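 active = compounds that cut the enzyme signal by at least half of the control window in the single-dose screen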;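 also: plate controls were DMSO wells with enzyme plus substrate for no effect and substrate without enzyme for full effect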
Target sequence (P24666 whole entry, looked up): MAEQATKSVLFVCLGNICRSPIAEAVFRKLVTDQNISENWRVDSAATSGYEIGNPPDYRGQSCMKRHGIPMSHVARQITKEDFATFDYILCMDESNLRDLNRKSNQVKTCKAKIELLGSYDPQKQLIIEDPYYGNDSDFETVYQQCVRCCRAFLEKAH
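material = LMPTP-A | quantity = 0.625 nM enzyme | reagent = OMFP substrate, 400 µM final | buffer or medium = Bis-Tris pH 6.0, DTT, detergent | detection = endpoint fluorescence intensity from OMFP dephosphorylation | dosing = single 20 µM dose | read-out basis = % inhibition relative to no-enzyme and uninhibited control wells | control set = no-enzyme and uninhibited controls | timing = 50 min at room temperature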
SUMO1 PPI mod = SUMO1-SIM interaction modulation; AID 602429; SUMO1 binding to a labelled peptide, TR-FRET, 1 h; 0.33% of 360,000 active; inhibition, % at 20 µM; P63165; in the data active = inhibition above about 37%
Target sequence (P63165 whole entry, looked up): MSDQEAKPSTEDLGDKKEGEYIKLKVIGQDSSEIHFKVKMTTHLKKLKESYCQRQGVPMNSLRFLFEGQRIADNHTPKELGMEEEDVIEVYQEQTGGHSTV
Scp-1 inhibitor = Scp-1 (human) phosphatase inhibition | Recombinant Scp1, phosphopeptide, malachite green phosphate absorbance | inhibition, % at 20 µM | 0.88% of 340,000 active;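 active = inhibition above about 50% at 20 µM, limit read from the data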;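 also: plate controls were DMSO wells with enzyme for no effect and wells lacking enzyme for full effect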
Target sequence (Q9GZU7 76-261 limits assumed): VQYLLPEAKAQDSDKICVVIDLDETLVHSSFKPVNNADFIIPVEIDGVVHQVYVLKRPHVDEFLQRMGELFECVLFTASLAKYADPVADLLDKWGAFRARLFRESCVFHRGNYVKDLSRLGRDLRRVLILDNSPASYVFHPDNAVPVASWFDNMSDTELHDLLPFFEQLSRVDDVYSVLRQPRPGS
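Test system: SCP-1 catalytic domain; Buffer or medium: Acidic Tris acetate buffer with magnesium and detergent; Also added: Phosphorylated 17-residue peptide substrate; Compound: single 20 µM dose, 1% DMSO; Schedule: enzyme reaction 45 min at room temperature, colour 5 min, stabilisation 30 min; Signal: Phosphate-binding colour reagent, absorbance read at 630 nm.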
STEP inh = inhibitors of human striatal-enriched phosphatase STEP. P54829. recombinant STEP, OMFP fluorogenic substrate, fluorescence. inhibition, % at 20 µM. 0.25% of 360,000 active. AID 588621;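 active = inhibition at 20 µM, scaled per plate between control wells, above about 37%, limit read from the data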;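 also: 0% = DMSO with enzyme and substrate and 100% = substrate only without enzyme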
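System: isolated STEP enzyme; schedule: 20 min enzyme reaction at room temperature, protected from light; medium: Bis-Tris buffer pH 6.0, 2.5 mM DTT, 0.005% Tween 20; signal: fluorescence, 480/540 nm; dosing: single compound dose of 20 µM, 1% DMSO final; also added: OMFP substrate, 25 µM final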
The depositor's hits bear a star; · = no result shown.

SMILES	DNMT1 inh	LMPTP block	SUMO1 PPI mod	Scp-1 inhibitor	STEP inh
COc1ccccc1NC(=O)NCC1CC1(Cl)Cl (stereo unspecified)	0.4	-1.3	-3.6	1.4	-2.2
CC1(C)C2CC[C@]3(C)[C@H](C(=O)C=C4[C@@H]5C[C@@](C)(C(=O)O)CC[C@]5(C)CC[C@]43C)[C@@]2(C)CC[C@@H]1O[C@H]1O[C@H](C(=O)O)[C@@H](O)[C@H](O)[C@H]1O[C@@H]1O[C@H](C(=O)O)[C@@H](O)[C@H](O)[C@H]1O (stereo partly specified)	1.4	-2.0	40.9*	·	-1.8
CC(=O)N(C(C)=O)c1ccc2c(c1)OCCO2	1.3	-1.3	-3.1	·	-0.5
CN1CCN(c2cc(N3CCN(C(=O)c4ccco4)CC3)c3c4c(onc24)-c2ccccc2C3=O)CC1	-21.2	8.4	2.9	5.8	4.4
O=C(CCCn1c(SCC(=O)c2ccc(O)c(O)c2)nc2ccccc2c1=O)NCC1CCCO1 (stereo unspecified)	6.7	51.3*	6.1	-5.8	1.8
O=C(O)CP(=O)(c1ccccc1)c1ccccc1	0.6	-0.4	46.5*	-11.2	-4.2
COc1ccccc1CNc1nc(Nc2cccc(-c3cnco3)c2)c2sccc2n1	-32.0	51.0*	0.9	·	2.8
CS(=O)(=O)c1ccc(C(=O)OC2CCOC2=O)cc1[N+](=O)[O-] (stereo unspecified)	67.6*	-1.4	-25.2	30.1	4.8
CSCCOC(=O)c1[nH]c2c(c1C)C(=O)CC(c1ccco1)C2 (stereo unspecified)	28.6	22.1	4.3	75.1*	0.0
CCOc1ccccc1NC(=O)CCc1nnc2ccc(N3CCC(C)CC3)nn12	98.4*	-1.6	4.0	-4.8	1.1
O=C(COc1ccc2c3c(c(=O)oc2c1)CCCC3)NCc1ccncc1	3.8	-1.3	-5.0	-4.7	0.3
Cc1cnc(CNC(=O)C2CCC(=O)N(Cc3ccc(Cl)cc3)C2)[nH]1 (stereo unspecified)	1.4	0.0	1.7	-4.8	0.3
O=C(CSc1nnc(-c2ccco2)c(-c2ccco2)n1)Nc1ccccc1	118.5*	52.8*	76.9*	58.5*	17.8
O=C(Nc1nc2ccsc2c(=O)s1)c1ccco1	44.1	-0.1	39.2*	53.9*	7.7
Cc1nc2ccccc2c(=O)n1/N=C/c1ccc(O)c(O)c1O	77.9*	83.7*	69.7*	8.4	16.8
Cc1ccc(S(=O)(=O)/N=C2/NC(=O)/C(=C\c3cc(Br)cc(Br)c3O)S2)cc1	20.7	-1.3	27.8	-10.5	-2.8
O=C1c2cccc3cccc(c23)C(=O)N1/N=C/c1ccc(O)cc1O	12.9	-0.4	-21.3	-7.8	-3.2
CC1(C(=O)NS(=O)(=O)Cc2ccccc2)CCN1C(=O)c1ccc(C2CCCCC2)cc1 (stereo unspecified)	1.0	-1.7	2.2	·	0.4
COCCS(=O)(=O)N(Cc1ccc(Br)cc1)[C@@H](C)C(=O)OC	-3.5	0.0	-7.9	3.9	-0.3
CCC(C)[C@H]1CNC(=O)C(=O)N1CCCCC1CCCCC1 (stereo partly specified)	·	-1.4	6.5	·	·
C/C(=N\S(=O)(=O)c1ccc(C)cc1)N1CCCCC1	4.7	-0.3	0.4	-1.9	-2.9
O=c1c(O[C@@H]2O[C@H](CO)C(O)C2O)c(-c2ccc(O)c(O)c2)oc2cc(O)cc(O)c12 (stereo partly specified)	13.8	-1.4	-4.5	-14.6	0.5
O=C1/C(=C/C=C/c2ccco2)SC(=S)N1c1ccc(O)cc1	93.5*	58.1*	60.0*	59.4*	16.0
Cc1cccc(NC(=S)N(CCCN2CCOCC2)C(C)c2cc3ccccc3o2)c1 (stereo unspecified)	0.0	-1.9	1.2	-2.7	6.7
COc1ccc(CCNC(=O)c2cnn3ccccc23)c(OC)c1OC	-0.3	-1.1	3.6	-3.4	1.1
SMILES	DNMT1 inh	LMPTP block	SUMO1 PPI mod	Scp-1 inhibitor	STEP inh
COc1ccc2c(c1O)Cc1ccccc1C2=O	-24.1	-0.8	55.0*	-3.1	1.9
C=CCN(CC=C)Cc1c(O)ccc2c1oc(=O)c1ccccc12	54.8*	5.0	16.1	55.7*	1.7
CNC(=O)C[C@H]1C(=O)N(CCc2ccccc2)C[C@@H]1C	6.4	-0.4	5.7	·	-1.2
CN(CCCC(=O)O)c1ccc(N=Nc2ccc([N+](=O)[O-])cc2)cc1	-2.8	77.2*	-18.9	110.5*	99.1*
CS(=O)c1ccc(-n2c(=O)n(Cc3ccccc3)c(=O)c3[nH]cnc32)cc1 (stereo unspecified)	-0.1	-0.1	-3.0	-9.1	-0.1
CCN(CC)c1ccc(C(=C2C=CC(=[N+](CC)CC)C=C2)c2ccc(N(CC)CC)cc2)cc1	13.9	80.6*	-58.3	-2.5	25.2
O=C1/C(=C\c2cc(Br)cc(Br)c2O)SC(=S)N1Cc1ccccc1	64.5*	10.4	18.1	7.4	10.1
O=C(Nc1cccc(Cl)c1)Nc1nnc(-c2ccncc2)s1	30.4	40.3	7.0	-7.3	7.7
